Active and inactive are the calls of the source.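 The calls were made as follows: active = cell viability under 70% at any tested concentration, a measure not printed in our tables; inactive = the rest.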

The subject of the test is HEp-2 viability, luminescence, cytotoxicity counter-screen. Put plainly: HEp-2 cell cytotoxicity, dose response, cytotoxicity control for RSV inhibitor project, HEp-2 cells, synthesized compounds, set 6 (AID 504509). An outline of the steps:
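Test system: HEp-2 cells without virus; Medium: DMEM/F12; Timing: 6 d at 37 °C; Detection: CellTiter-Glo luminescence reporting cellular ATP; Replication: triplicate.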
Turning to `COc1cccc(CNC(=O)C2CCN(S(=O)(=O)c3cccc4nonc34)CC2)c1`, the CC50 (commonly the concentration giving 50% cytotoxicity) was > 50 µM (inactive). The value for `Cc1ccc(C(C)(C)C)cc1NC(=O)[C@@H]1CCCN1S(=O)(=O)c1cccc2cccnc12` was 7.18 µM; that for `Cc1ccc(C)c(NC(=O)[C@@H]2CCCN2S(=O)(=O)c2cccc3cccnc23)c1` was 50.4 µM; that for `Cc1ccc(Cl)cc1NC(=O)[C@@H]1CCCN1S(=O)(=O)c1cccc2cccnc12` was 9.59 µM. For the compound `COc1ccccc1CNC(=O)C1CCN(Cc2cccc3nonc23)CC1`, the CC50 is > 50 µM (inactive). For `COc1ccccc1NCC(=O)Nc1cc(S(=O)(=O)N2CCOCC2)ccc1N1CCOCC1` the value was > 50 µM (inactive). For `Cc1ccc(C(F)(F)F)cc1NC(=O)[C@@H]1CCCN1S(=O)(=O)c1cccc2cccnc12` the value was 6.92 µM; for `COc1ccccc1CNC(=O)C1CCN(S(=O)(=O)c2cccc3nonc23)CC1`, > 50 µM (inactive). The value for `Cc1ccc(Cl)c(NC(=O)[C@@H]2CCCN2S(=O)(=O)c2cccc3cccnc23)c1` was 9.83 µM. As for `COc1ccccc1CNC(=O)C1CCN(S(=O)(=O)c2ccccc2)CC1`, the CC50 is > 50 µM (inactive). For `COc1ccccc1CNC(=O)[C@@H]1CCCN1S(=O)(=O)c1cccc2cccnc12` the value was > 50 µM (inactive); for `COc1ccccc1CNC(=O)C1CCN(S(=O)(=O)c2cccc3cccnc23)CC1`, > 50 µM (inactive); for `Cc1cccc(C)c1NC(=O)[C@@H]1CCCN1S(=O)(=O)c1cccc2cccnc12`, > 50 µM (inactive). For `Cc1ccc(C(C)C)cc1NC(=O)[C@@H]1CCCN1S(=O)(=O)c1cccc2cccnc12`, the CC50 was 8.26 µM.

Consider `COCCNC(=O)c1ccc(Cn2c(=O)c3ccccc3n(Cc3ccc(C)cc3)c2=O)cc1`, for which the CC50 was > 50 µM (inactive). As to `COCCCNC(=O)c1ccc(Cn2c(=O)c3ccccc3n(Cc3ccccc3)c2=O)cc1`, the CC50 is > 50 µM (inactive). The value for `O=C(O)C1CC=CCC1C(=O)Nc1ccc(S(=O)(=O)N2CCCc3ccccc32)cc1` (configuration not stated) was 33 µM.
